Measured values reported in ChEMBL document CHEMBL1151475, “Thiopurine drugs azathioprine and 6-mercaptopurine inhibit Mycobacterium paratuberculosis growth in vitro” (2008).

Key:
[1] = test system: Mycobacterium avium subsp. paratuberculosis; experiment: Antituberculosis activity against Mycobacterium paratuberculosis B244 isolated from bovine assessed as minimum drug level required for killing after 56 days by MGIT 960 susceptibility test; type: functional
In short: (§1)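 10^5 to 10^6 CFU from single-cell suspensions inoculated in duplicate into MGIT ParaTB medium with supplement and egg yolk. Drugs were at final 0.5–64.0 μg/ml, with 128.0 μg/ml added for some strains. Tubes were incubated at 37°C in MGIT 960. Inhibition is the lowest concentration giving a time to detection longer than a drug-free 1:100 inoculum control. Killing is no positive signal through 56 days.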

[2] = test system: Mycobacterium avium subsp. paratuberculosis; experiment: Antituberculosis activity against Mycobacterium paratuberculosis ATCC 19698 isolated from bovine assessed as lowest drug level producing inhibition at 10^6 CFU of inoculum by agar counting method; type: functional
In short: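 ATCC 19698 at 10^6 CFU was exposed to drug (1.0–64.0 μg/ml) in MGIT ParaTB medium at 37°C. Aliquots taken at 3 and 5 days were centrifuged, resuspended in PBS and declumped with glass beads. Serial dilutions were plated in quadruplicate on 7H10/OADC/mycobactin J and counted after 8 weeks. Inhibition is the lowest concentration giving a 2 log10 (99%) CFU reduction.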

[3] = test system: Mycobacterium avium subsp. paratuberculosis; experiment: Antituberculosis activity against Mycobacterium paratuberculosis ATCC 19698 isolated from bovine assessed as minimum drug level resulting in no detectable growth at 10^6 CFU of inoculum after 56 days by MGIT 960 susceptibility test; type: functional
In short: (§2)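 M. paratuberculosis ATCC 19698 at 10^6 CFU per MGIT ParaTB tube in duplicate, drugs at final 1.0–64.0 μg/ml, 37°C in MGIT 960. Inhibition is the lowest concentration whose time to detection exceeds the 1:100 diluted-inoculum solvent control. No detectable growth means the tube never signals positive through 56 days.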

[4] = test system: Mycobacterium avium subsp. paratuberculosis; experiment: Antituberculosis activity against Mycobacterium paratuberculosis ATCC 19698 isolated from bovine assessed as lowest drug level producing inhibition at 10^6 CFU of inoculum by MGIT 960 susceptibility test; type: functional; in short: as §2
[5] = test system: Mycobacterium avium subsp. paratuberculosis; experiment: Antituberculosis activity against Mycobacterium paratuberculosis B213 isolated from bovine assessed as minimum drug level required for inhibition by MGIT 960 susceptibility test; type: functional; in short: as §1
Mycobacterium avium [6] = experiment: Antituberculosis activity against Mycobacterium avium ATCC 35712 isolated from chicken assessed as minimum drug level required for inhibition by MGIT 960 susceptibility test; type: functional; in short: as §1
Mycobacterium avium [7] = experiment: Antituberculosis activity against Mycobacterium avium 104 isolated from AIDS patient assessed as minimum drug level required for inhibition by MGIT 960 susceptibility test; type: functional; in short: as §1
[8] = test system: Mycolicibacterium smegmatis; experiment: Antituberculosis activity against Mycobacterium smegmatis ATCC 14468 assessed as minimum drug level required for killing after 56 days by MGIT 960 susceptibility test; type: functional; in short: as §1
Mycolicibacterium phlei [9] = experiment: Antituberculosis activity against Mycobacterium phlei ATCC 11758 assessed as minimum drug level required for killing after 56 days by MGIT 960 susceptibility test; type: functional
In short: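 Duplicate MGIT ParaTB tubes with egg yolk and supplement received 10^5 to 10^6 CFU and thiopurine (in 0.05 M NaOH/10 mM PBS) at final 0.5 to 64.0 μg/ml, plus 128.0 μg/ml for some strains. Tubes were incubated at 37°C in the MGIT 960. The value is the minimum concentration whose tubes never signalled positive by 56 days.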

[10] = test system: Mycobacterium avium subsp. paratuberculosis; experiment: Antituberculosis activity against Mycobacterium paratuberculosis UCF-7 isolated from Crohn's disease patient assessed as colony counts at 2 ug after 12 days by MGIT 960 susceptibility test; type: functional
Mycolicibacterium phlei [11] = experiment: Antituberculosis activity against Mycobacterium phlei ATCC 11758 assessed as minimum drug level required for inhibition by MGIT 960 susceptibility test; type: functional
In short: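 MGIT ParaTB tubes were supplemented with egg yolk and inoculated in duplicate with 10^5 to 10^6 CFU from single-cell suspensions. Thiopurines were dissolved in 0.05 M NaOH in 10 mM PBS and tested at final 0.5 to 64.0 μg/ml, with 128.0 μg/ml added for some strains. Tubes ran at 37°C in the MGIT 960. The value is the lowest concentration giving a time-to-detection longer than a drug-free 1:100 inoculum control.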

Mycobacterium avium [12] = experiment: Antituberculosis activity against Mycobacterium avium WSLH1544 isolated from water assessed as minimum drug level required for killing within 15 days by MGIT 960 susceptibility test; type: functional
[13] = test system: Mycobacterium avium subsp. paratuberculosis; experiment: Antituberculosis activity against Mycobacterium paratuberculosis UCF-4 isolated from Crohn's disease patient assessed as minimum drug level required for killing after 56 days by MGIT 960 susceptibility test; type: functional; in short: as §1
[14] = test system: Mycobacterium avium subsp. paratuberculosis; experiment: Antituberculosis activity against Mycobacterium paratuberculosis UCF-8 isolated from Crohn's disease patient assessed as minimum drug level required for inhibition by MGIT 960 susceptibility test; type: functional; in short: as §1
Escherichia coli = experiment: Antituberculosis activity against Escherichia coli ATCC 25922 clinical isolate assessed as minimum drug level required for inhibition by MGIT 960 susceptibility test; type: functional
[15] = test system: Mycobacterium avium subsp. paratuberculosis; experiment: Antituberculosis activity against Mycobacterium paratuberculosis B238 isolated from bovine assessed as minimum drug level required for inhibition by MGIT 960 susceptibility test; type: functional; in short: as §1
Mycobacterium avium [16] = experiment: Antituberculosis activity against Mycobacterium avium WSLH1544 isolated from water assessed as minimum drug level required for inhibition by MGIT 960 susceptibility test; type: functional; in short: as §1
Enterococcus faecalis = experiment: Antituberculosis activity against Enterococcus faecalis ATCC 29212 isolated from human urine assessed as minimum drug level required for killing after 56 days by MGIT 960 susceptibility test; type: functional
Mycobacterium avium [17] = experiment: Antituberculosis activity against Mycobacterium avium JTC981 isolated from bongo fecal sample assessed as minimum drug level required for inhibition by MGIT 960 susceptibility test; type: functional, Feces; in short: as §1
[18] = test system: Mycobacterium avium subsp. paratuberculosis; experiment: Antituberculosis activity against Mycobacterium paratuberculosis UCF-5 isolated from Crohn's disease patient assessed as minimum drug level required for inhibition by MGIT 960 susceptibility test; type: functional; in short: as §1
Mycobacterium avium [19] = experiment: Antituberculosis activity against Mycobacterium avium ATCC 25291 isolated from chicken assessed as minimum drug level required for inhibition by MGIT 960 susceptibility test; type: functional; in short: as §1
Mycobacterium avium [20] = experiment: Antituberculosis activity against Mycobacterium avium JTC48627 isolated from bison fecal sample assessed as minimum drug level required for killing within 15 days by MGIT 960 susceptibility test; type: functional, Feces
[21] = test system: Mycobacterium avium subsp. paratuberculosis; experiment: Antituberculosis activity against Mycobacterium paratuberculosis B236 isolated from bovine assessed as minimum drug level required for killing after 56 days by MGIT 960 susceptibility test; type: functional; in short: as §1
[22] = test system: Mycobacterium avium subsp. paratuberculosis; experiment: Antituberculosis activity against Mycobacterium paratuberculosis B238 isolated from bovine assessed as minimum drug level required for killing after 56 days by MGIT 960 susceptibility test; type: functional; in short: as §1
[23] = test system: Mycobacterium avium subsp. paratuberculosis; experiment: Antituberculosis activity against Mycobacterium paratuberculosis UCF-5 isolated from Crohn's disease patient assessed as minimum drug level required for killing after 56 days by MGIT 960 susceptibility test; type: functional; in short: as §1
[24] = test system: Mycobacterium avium subsp. paratuberculosis; experiment: Antituberculosis activity against Mycobacterium paratuberculosis UCF-7 isolated from Crohn's disease patient assessed as minimum drug level required for inhibition by MGIT 960 susceptibility test; type: functional; in short: as §1
[25] = test system: Mycobacterium avium subsp. paratuberculosis; experiment: Antituberculosis activity against Mycobacterium paratuberculosis UCF-7 isolated from Crohn's disease patient assessed as colony counts at 4 ug after 12 days by MGIT 960 susceptibility test; type: functional
[26] = test system: Mycobacterium avium subsp. paratuberculosis; experiment: Antituberculosis activity against Mycobacterium paratuberculosis UCF-4 isolated from Crohn's disease patient assessed as minimum drug level required for inhibition by MGIT 960 susceptibility test; type: functional; in short: as §1

## Sc1ncnc2nc[nH]c12 [MERCAPTOPURINE ANHYDROUS]
[1]
  Activity: >32 µg/mL
[2]
  Activity: 1 µg/mL
[3]
  Activity: 32 µg/mL
[4]
  Activity: 1 µg/mL
[5]
  Activity: 4 µg/mL
Mycobacterium avium [6]
  Activity: >64 µg/mL
Mycobacterium avium [7]
  Activity: >64 µg/mL
[8]
  Activity: >128 µg/mL
Mycolicibacterium phlei [9]
  Activity: 16 µg/mL
[10]
  log10CFU/ml: 3.87
Mycolicibacterium phlei [11]
  Activity: 1 µg/mL
Mycobacterium avium [12]
  Activity: >64 µg/mL
[13]
  Activity: >32 µg/mL
[14]
  Activity: <1 µg/mL
Escherichia coli
  Activity: >128 µg/mL
[15]
  Activity: 4 µg/mL
Mycobacterium avium [16]
  Activity: 8 µg/mL
Enterococcus faecalis
  Activity: >128 µg/mL
Mycobacterium avium [17]
  Activity: >64 µg/mL
[18]
  Activity: 1 µg/mL
Mycobacterium avium [19]
  Activity: >64 µg/mL
Mycobacterium avium [20]
  Activity: >64 µg/mL
[21]
  Activity: >32 µg/mL
[22]
  Activity: >32 µg/mL
[23]
  Activity: >32 µg/mL
[24]
  Activity: <1 µg/mL
[25]
  log10CFU/ml: 3.19
[26]
  Activity: 2 µg/mL
